Calls of active or inactive are those of the source. The calls are words filed in the database; no cut-off is given here.
How the values were obtained:
[1] = molecular target: T1, Phosphatidylinositol 4,5-bisphosphate 3-kinase catalytic subunit beta isoform (Homo sapiens, UniProt P42338); experiment: Binding affinity to human PI3Kbeta after 1 hr by MALDI TOF/TOF mass spectrometry
Summary of the method: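 Compound incubated with recombinant PI3K isoform enzyme at a 10:1 compound-to-enzyme molar ratio, room temperature, 1 h; covalent adduct formation read by mass spectrometry.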
Target sequence in this assay (P42338 whole entry, looked up, canonical isoform): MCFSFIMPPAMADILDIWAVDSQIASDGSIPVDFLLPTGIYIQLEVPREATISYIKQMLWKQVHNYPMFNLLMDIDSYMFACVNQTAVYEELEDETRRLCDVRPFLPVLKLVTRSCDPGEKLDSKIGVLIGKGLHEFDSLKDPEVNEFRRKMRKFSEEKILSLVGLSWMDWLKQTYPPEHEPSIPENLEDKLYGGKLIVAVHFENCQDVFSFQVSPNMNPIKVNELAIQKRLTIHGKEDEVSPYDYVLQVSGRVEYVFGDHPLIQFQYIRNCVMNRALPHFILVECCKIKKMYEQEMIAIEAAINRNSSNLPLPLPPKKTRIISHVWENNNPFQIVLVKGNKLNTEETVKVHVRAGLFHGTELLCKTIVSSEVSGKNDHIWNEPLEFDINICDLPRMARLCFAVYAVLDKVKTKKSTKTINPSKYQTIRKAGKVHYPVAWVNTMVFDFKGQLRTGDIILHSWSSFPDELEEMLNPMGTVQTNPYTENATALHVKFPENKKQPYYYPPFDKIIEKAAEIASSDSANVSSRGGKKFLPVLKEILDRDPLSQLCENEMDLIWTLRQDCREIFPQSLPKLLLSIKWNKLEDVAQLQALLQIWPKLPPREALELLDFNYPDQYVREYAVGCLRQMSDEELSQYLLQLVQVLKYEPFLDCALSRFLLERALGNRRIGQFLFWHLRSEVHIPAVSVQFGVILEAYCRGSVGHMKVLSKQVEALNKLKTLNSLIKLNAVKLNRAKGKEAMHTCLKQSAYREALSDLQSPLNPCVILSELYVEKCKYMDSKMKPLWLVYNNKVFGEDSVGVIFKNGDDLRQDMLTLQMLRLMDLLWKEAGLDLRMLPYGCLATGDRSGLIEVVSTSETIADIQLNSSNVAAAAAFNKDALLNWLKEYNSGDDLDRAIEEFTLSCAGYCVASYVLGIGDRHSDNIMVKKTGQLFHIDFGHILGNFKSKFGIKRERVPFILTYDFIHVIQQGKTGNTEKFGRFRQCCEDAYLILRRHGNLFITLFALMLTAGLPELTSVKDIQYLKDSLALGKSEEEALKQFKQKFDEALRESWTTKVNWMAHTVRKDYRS

Mus musculus [2] = experiment: In vivo inhibition of PI3Kalpha in nude nu/nu mouse assessed as free P110alpha levels at 100 mg/kg, ip qd administered for 5 consecutive days measured 1 to 4 hrs post last dose by immunoblot method; format: functional, organism-based; design: dose 100 mg/kg
Summary of the method: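 Female nu/nu mice (n = 3/group) dosed ip at 100 mg/kg once daily for 5 days. Spleens harvested 1, 4 and 24 h after the last dose and homogenized. Lysate (150 μg protein) incubated with a biotinylated covalent probe at 1 μM for 1 h at RT, then immunoprecipitated with anti-p110α overnight at 4 °C. Immunoblot: streptavidin signal normalized to total p110α, expressed as % of vehicle.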

Mus musculus [3] = experiment: In vivo inhibition of PI3Kalpha in nude nu/nu mouse spleen assessed as inhibition of Akt Ser473 phosphorylation at 100 mg/kg, ip qd administered for 5 consecutive days measured 1 to 4 hrs post last dose by immunoblotting method; format: functional, organism-based; design: dose 100 mg/kg
Summary of the method: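 Female nu/nu mice (n = 3/group) dosed ip at 100 mg/kg once daily for 5 days. Spleens collected 1, 4 and 24 h post last dose, frozen, then homogenized in extraction buffer with protease and phosphatase inhibitors. Lysates immunoblotted for P-Akt Ser473.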

MCF7 = experiment: Growth inhibition of human MCF7 cells assessed as cell viability after 96 hrs by Cell Titre Glo assay; format: functional; settings: MCF7, 96 h
SK-OV-3 = experiment: Growth inhibition of human SKOV3 cells assessed as cell viability after 96 hrs by Cell Titre Glo assay; format: functional; settings: SK-OV-3, 96 h
Plasma = experiment: Plasma protein binding in human albumin-depleted plasma after 1 to 3 hrs by MALDI TOF/TOF mass spectrometry; format: ADME, cell-free
Summary of the method: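 Human plasma albumin-depleted, not fully, and diluted to 1 mg/mL. A 10 mM DMSO compound stock diluted 1:10 into it; incubated at 37 °C for 1 or 3 h. Samples desalted on C4 tips and analysed by MALDI TOF/TOF (sinapinic acid matrix, ovalbumin internal standard) for mass shifts.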

Sphingosine kinase 2 = molecular target: T2, Sphingosine kinase 2 (Homo sapiens, UniProt Q9NRA0); experiment: Inhibition of SPHK2 (unknown origin) by ADP-GLO assay
T2 sequence (Q9NRA0 whole entry): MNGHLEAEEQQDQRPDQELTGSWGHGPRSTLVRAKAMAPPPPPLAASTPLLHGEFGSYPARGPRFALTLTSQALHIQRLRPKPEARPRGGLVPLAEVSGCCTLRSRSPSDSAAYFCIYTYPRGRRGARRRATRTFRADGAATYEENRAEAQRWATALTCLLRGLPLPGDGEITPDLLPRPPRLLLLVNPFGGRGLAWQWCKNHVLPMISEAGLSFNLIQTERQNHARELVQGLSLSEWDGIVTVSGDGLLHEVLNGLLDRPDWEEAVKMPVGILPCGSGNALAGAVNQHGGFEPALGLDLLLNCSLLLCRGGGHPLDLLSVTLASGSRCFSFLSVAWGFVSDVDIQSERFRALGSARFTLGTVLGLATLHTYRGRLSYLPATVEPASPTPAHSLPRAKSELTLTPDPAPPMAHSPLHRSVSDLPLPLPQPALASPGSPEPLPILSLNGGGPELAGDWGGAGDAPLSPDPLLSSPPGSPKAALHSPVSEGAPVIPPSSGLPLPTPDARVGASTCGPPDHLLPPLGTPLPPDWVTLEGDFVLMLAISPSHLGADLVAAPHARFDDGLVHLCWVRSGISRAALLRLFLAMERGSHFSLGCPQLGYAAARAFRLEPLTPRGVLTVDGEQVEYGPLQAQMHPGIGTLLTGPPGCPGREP
Summary of the method: (§1)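 Reaction Biology panel using ADP-Glo format at 10 μM ATP. Substrate was sphingosine for SPHK1 and SPHK2, and phosphatidylinositol for the other enzymes.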

Sphingosine kinase 1 = Sphingosine kinase 1 (Homo sapiens, UniProt Q9NYA1); experiment: Inhibition of SPHK1 (unknown origin) by ADP-GLO assay; summary of the method: as §1
[4] = molecular target: Phosphatidylinositol 4-kinase alpha (Homo sapiens, UniProt P42356); experiment: Inhibition of PI4Kalpha (unknown origin) by ADP-GLO assay; summary of the method: as §1
[5] = molecular target: Phosphatidylinositol 4-kinase beta (Homo sapiens, UniProt Q9UBF8); experiment: Inhibition of PI4Kbeta (unknown origin) by ADP-GLO assay; summary of the method: as §1
[6] = molecular target: Phosphatidylinositol 3-kinase catalytic subunit type 3 (Homo sapiens, UniProt Q8NEB9); experiment: Inhibition of PI3KC3 (unknown origin) by ADP-GLO assay; summary of the method: as §1
[7] = molecular target: Phosphatidylinositol 4-phosphate 3-kinase C2 domain-containing subunit alpha (Homo sapiens, UniProt O00443); experiment: Inhibition of PI3KC2A (unknown origin) by ADP-GLO assay; summary of the method: as §1
[8] = molecular target: T3, Phosphatidylinositol 4,5-bisphosphate 3-kinase catalytic subunit delta isoform (Homo sapiens, UniProt O00329); experiment: Inhibition of PI3Kdelta (unknown origin) by HTRF assay
T3 sequence (O00329 whole entry): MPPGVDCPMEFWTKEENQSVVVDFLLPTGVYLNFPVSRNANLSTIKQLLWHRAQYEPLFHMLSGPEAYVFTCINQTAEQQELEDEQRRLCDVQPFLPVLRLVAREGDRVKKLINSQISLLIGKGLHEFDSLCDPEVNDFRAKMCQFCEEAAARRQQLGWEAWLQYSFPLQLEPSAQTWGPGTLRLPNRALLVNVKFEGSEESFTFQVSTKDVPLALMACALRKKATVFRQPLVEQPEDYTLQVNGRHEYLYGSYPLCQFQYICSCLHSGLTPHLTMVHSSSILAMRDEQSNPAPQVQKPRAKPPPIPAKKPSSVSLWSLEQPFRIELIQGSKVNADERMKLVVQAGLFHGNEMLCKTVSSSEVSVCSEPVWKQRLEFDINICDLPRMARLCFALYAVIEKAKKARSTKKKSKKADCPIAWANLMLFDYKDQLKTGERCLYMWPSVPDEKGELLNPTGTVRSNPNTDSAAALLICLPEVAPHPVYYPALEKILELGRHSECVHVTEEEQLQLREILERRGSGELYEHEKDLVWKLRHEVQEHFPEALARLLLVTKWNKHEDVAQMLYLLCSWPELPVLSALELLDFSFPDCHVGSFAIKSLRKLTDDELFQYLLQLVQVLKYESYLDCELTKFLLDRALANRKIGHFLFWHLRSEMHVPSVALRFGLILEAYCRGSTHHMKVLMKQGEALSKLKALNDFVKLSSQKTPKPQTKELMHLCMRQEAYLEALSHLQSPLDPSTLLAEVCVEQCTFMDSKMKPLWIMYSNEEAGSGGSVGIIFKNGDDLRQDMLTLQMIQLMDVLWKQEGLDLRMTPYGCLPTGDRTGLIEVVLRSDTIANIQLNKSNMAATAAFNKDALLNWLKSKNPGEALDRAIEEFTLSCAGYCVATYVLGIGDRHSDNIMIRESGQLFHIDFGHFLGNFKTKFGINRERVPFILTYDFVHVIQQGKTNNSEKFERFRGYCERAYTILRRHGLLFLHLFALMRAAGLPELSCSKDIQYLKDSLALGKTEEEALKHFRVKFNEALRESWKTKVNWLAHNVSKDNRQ

[9] = molecular target: Phosphatidylinositol 4,5-bisphosphate 3-kinase catalytic subunit gamma isoform (Homo sapiens, UniProt P48736); experiment: Inhibition of PI3Kgamma (unknown origin) by HTRF assay
Summary of the method: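 Contract lab panel, end-point HTRF format with phosphatidylinositol 4,5-bisphosphate as substrate and 10 μM ATP. Ten-point curve, 3-fold serial dilutions starting at 1 μM. Reported as an apparent IC50 (IC50App).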

[10] = molecular target: T1, Phosphatidylinositol 4,5-bisphosphate 3-kinase catalytic subunit beta isoform; experiment: Inhibition of PI3Kbeta (unknown origin) by HTRF assay
Summary of the method: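 PI3Kβ tested in a 10-concentration curve, 3-fold serial dilution starting at 1 μM, at 10 μM ATP. Substrate phosphatidylinositol 4,5-bisphosphate, HTRF read-out. Value reported as apparent IC50 from an end-point assay.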
Target sequence in this assay (P42338 whole entry, canonical isoform): as the sequence (P42338 whole entry, looked up, canonical isoform) above

[11] = molecular target: Phosphatidylinositol 4,5-bisphosphate 3-kinase catalytic subunit alpha isoform (Homo sapiens) (UniProt P42336); settings: SK-OV-3, 500 nM
[12] = molecular target: Phosphatidylinositol 4,5-bisphosphate 3-kinase catalytic subunit alpha isoform (Homo sapiens) (UniProt P42336); settings: SK-OV-3, 500 nM; remark: listed apart in the source
[13] = molecular target: Phosphatidylinositol 4,5-bisphosphate 3-kinase catalytic subunit alpha isoform (Homo sapiens) (UniProt P42336); settings: SK-OV-3, 1 to 1000 nM

Phosphatidylinositol 4,5-bisphosphate 3-kinase catalytic subunit alpha isoform (Homo sapiens), sequence (P42336 whole entry, canonical isoform): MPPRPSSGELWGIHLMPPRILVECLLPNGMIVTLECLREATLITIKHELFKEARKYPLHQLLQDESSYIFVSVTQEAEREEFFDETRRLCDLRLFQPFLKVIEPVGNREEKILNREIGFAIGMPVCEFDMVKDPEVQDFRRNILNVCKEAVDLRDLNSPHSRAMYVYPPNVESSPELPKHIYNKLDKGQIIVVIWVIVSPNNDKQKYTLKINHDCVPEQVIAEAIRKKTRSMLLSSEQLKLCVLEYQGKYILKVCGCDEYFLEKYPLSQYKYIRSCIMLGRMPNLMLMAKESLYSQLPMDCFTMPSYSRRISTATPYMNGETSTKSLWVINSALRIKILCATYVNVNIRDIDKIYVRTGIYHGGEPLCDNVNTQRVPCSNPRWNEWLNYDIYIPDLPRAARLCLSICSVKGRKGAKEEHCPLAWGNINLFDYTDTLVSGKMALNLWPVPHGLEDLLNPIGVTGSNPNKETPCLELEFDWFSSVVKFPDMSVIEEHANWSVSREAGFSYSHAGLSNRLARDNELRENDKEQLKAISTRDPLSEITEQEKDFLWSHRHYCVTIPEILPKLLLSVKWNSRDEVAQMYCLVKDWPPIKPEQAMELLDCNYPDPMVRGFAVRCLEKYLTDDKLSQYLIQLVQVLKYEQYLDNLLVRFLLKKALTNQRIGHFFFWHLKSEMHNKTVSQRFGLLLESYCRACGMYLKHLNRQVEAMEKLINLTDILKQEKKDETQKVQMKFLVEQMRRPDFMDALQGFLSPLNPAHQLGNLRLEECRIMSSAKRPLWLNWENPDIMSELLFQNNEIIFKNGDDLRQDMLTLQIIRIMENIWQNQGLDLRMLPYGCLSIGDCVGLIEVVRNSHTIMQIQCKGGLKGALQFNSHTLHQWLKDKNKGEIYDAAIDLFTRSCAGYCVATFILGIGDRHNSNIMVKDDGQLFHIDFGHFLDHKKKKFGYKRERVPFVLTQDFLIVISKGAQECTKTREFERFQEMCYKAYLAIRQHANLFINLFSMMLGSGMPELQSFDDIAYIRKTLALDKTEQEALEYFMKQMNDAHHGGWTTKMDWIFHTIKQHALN
Sphingosine kinase 1, sequence (Q9NYA1 whole entry): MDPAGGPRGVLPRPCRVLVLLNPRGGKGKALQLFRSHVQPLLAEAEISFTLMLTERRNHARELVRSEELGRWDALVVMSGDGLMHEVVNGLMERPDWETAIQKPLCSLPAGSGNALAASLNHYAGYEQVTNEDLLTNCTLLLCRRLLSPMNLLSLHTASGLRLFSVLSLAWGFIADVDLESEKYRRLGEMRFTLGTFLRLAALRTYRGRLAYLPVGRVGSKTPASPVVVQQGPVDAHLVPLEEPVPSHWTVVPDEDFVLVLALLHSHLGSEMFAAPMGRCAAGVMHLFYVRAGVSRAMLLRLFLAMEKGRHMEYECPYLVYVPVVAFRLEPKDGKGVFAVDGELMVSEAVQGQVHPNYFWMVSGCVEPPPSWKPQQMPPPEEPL
Phosphatidylinositol 4-phosphate 3-kinase C2 domain-containing subunit alpha, sequence (O00443 whole entry, the tested form may be a part, canonical isoform): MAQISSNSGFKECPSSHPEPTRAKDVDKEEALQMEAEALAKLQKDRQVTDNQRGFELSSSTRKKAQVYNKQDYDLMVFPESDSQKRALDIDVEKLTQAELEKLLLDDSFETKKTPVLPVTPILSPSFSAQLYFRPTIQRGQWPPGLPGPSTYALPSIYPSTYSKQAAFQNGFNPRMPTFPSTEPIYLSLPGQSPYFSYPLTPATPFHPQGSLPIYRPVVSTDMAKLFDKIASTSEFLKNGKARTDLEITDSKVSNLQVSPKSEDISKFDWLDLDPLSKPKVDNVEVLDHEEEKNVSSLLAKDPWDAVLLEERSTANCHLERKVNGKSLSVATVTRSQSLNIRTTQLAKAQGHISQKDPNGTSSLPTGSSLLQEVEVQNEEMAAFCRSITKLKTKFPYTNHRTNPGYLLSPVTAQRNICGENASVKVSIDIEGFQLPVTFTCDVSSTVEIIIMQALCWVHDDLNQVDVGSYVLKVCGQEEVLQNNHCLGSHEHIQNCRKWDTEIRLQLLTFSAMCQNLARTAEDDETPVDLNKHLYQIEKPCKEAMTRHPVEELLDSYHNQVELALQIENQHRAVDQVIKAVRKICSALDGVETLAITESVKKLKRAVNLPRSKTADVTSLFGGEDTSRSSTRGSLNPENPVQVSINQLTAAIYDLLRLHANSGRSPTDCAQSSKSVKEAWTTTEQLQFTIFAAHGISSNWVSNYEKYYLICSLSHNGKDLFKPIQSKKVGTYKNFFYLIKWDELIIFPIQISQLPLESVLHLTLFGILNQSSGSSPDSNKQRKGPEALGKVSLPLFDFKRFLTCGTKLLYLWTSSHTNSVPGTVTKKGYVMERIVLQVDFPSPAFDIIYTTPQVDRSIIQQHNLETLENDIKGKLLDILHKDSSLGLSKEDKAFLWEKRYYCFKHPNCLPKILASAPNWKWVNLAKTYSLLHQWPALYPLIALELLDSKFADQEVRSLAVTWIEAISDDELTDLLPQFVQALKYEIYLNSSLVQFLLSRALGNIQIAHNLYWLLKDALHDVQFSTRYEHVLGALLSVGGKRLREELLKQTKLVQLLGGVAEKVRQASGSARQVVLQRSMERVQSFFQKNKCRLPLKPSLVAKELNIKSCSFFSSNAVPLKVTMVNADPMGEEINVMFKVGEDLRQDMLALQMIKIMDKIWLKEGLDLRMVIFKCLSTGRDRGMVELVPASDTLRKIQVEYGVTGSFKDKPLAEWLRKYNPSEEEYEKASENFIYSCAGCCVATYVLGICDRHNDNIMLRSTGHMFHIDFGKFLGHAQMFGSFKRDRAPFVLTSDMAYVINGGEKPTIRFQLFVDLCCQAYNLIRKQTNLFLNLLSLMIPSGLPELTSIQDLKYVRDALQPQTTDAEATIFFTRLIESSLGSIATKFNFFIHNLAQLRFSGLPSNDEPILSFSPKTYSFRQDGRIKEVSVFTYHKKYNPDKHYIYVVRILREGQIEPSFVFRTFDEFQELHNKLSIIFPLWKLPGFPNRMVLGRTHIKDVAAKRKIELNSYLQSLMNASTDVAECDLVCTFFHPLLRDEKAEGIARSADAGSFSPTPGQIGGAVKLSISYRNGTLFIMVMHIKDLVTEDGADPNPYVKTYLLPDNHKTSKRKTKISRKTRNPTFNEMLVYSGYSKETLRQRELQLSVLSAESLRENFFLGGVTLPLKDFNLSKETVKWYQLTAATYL
Phosphatidylinositol 4-kinase beta, sequence (Q9UBF8 whole entry): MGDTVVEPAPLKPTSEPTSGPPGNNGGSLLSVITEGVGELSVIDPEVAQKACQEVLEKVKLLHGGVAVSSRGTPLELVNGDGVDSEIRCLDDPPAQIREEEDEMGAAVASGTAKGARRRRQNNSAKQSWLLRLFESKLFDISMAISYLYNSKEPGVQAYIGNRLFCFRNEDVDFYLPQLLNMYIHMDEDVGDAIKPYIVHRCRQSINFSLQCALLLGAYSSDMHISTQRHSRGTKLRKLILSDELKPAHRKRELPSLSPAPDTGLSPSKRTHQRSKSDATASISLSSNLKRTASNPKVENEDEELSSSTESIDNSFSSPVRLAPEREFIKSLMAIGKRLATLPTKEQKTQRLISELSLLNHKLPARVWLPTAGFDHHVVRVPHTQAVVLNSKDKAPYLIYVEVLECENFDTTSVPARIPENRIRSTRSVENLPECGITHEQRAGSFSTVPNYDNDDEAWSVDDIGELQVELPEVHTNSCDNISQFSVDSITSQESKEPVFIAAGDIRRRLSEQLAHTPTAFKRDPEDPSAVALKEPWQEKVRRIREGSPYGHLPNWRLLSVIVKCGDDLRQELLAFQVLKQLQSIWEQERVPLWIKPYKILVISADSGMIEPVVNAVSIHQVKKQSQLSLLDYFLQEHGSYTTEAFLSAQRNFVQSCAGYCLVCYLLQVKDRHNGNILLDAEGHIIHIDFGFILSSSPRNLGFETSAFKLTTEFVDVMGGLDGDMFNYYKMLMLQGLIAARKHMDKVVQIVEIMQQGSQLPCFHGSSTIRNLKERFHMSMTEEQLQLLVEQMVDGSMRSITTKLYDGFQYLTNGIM

Row | Structure (SMILES) | Activity [1] | Activity (Mus musculus [2]) | Activity (Mus musculus [3]) | GI50 (MCF7) | GI50 (SK-OV-3) | PPB (Plasma) | IC50 (Sphingosine kinase 2) | IC50 (Sphingosine kinase 1) | IC50 [4] | IC50 [5] | IC50 [6] | IC50 [7] | IC50 [8] | IC50 [9] | IC50 [10] | inhibition [11] | inhibition [12] | inhibition [13]
1 | CC(C)=CC(=O)CCC(=O)N1CCN(Cc2cc3nc(-c4cccc5[nH]ncc45)nc(N4CCOCC4)c3s2)CC1 | inactive | Active | Active | 54.7 nM | 77.6 nM | Not Active | > 1000 nM | > 1000 nM | > 1000 nM | > 1000 nM | > 1000 nM | > 1000 nM | 3020 nM | 240 nM | 166 nM | Active | – | –
2 | CS(=O)(=O)N1CCN(Cc2cc3nc(-c4cccc5[nH]ncc45)nc(N4CCOCC4)c3s2)CC1 [PICTILISIB] | – | – | – | 70.2 nM | 148 nM | – | – | – | – | – | – | – | – | – | – | – | inactive | Active
